Screening data from PubChem BioAssay.
APP 5'UTR act – activates APP 5'UTR luciferase reporter. activation, % at 2 µM. SH-SY5Y APP 5'UTR luciferase reporter, luminescence; zero percent = DMSO vehicle wells. AID 1276. actives 1% (n = 190,000);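 active = activation above a set limit, based on mean plus 3 SD of controls, cut at about 140% in these data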
STAT3 inh-1 – reduces IL-6 driven STAT3 reporter signal | actives 0.89% (n = 190,000) | U3A cells, IL-6 STAT3-luciferase reporter, luminescence; host cell line lacks STAT1 | AID 862 | inhibition, % at 5.5 µM;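 active = inhibition above the mean inhibition across all screened compounds plus 3 SD, cut at about 44% in these data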;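 note: 0% = DMSO only wells and 100% = 100 µM nifuroxazide control wells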
NF-kB neuron act – raises NF-kB expression in human neuronal cells; NF-kB reporter expression; stronger effect = higher value; actives 1.6% (n = 190,000); fold change at 12.5 µM; AID 1239; in the data active = fold change above about 3.3
STAT1 act – increases IFN-gamma driven STAT1 reporter signal | NIH 3T3 STAT1-luciferase reporter, luminescence; 100% = IFN-gamma alone, no compound | activation (% of control), % at 5.5 µM | AID 932 | actives 2.6% (n = 200,000);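 active = activation above the screen-wide mean activation plus 3 SD, cut at about 130% in these data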;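 note: raw ratio to IFN-gamma control signal so 100% means no change and 0% no light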
STAT3 activator – STAT3 signaling activation. activation (% of control), % at 5.6 µM. U3A cells, IL-6 STAT3-luciferase reporter, luminescence; 100% = signal with IL-6 EC80 alone. AID 871. actives 0.91% (n = 190,000);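 active = activation above the screen-wide mean of compound activation plus 3 SD, cut at about 130% in these data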;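 note: 0% = background luminescence of wells with medium and substrate only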
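Material: STAT3-luciferase reporter U3A cells. Controls: IL-6-treated wells, 100% activation. Read-out: % activation versus median of IL-6-stimulated wells. Probe or stimulus: IL-6 stimulus at 33 ng/mL final. Timing: compound 1 h, then IL-6 6 h at 37 °C. Signal: reporter luminescence signal.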
STAT1 inh – inhibitors of IFN-gamma induced STAT1 signaling; NIH 3T3 STAT1-luciferase reporter, luminescence; inhibition, % at 5.5 µM; actives 0.35% (n = 200,000); AID 920;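 active = inhibition above a set limit, the mean inhibition across all tested compounds plus 3 SD, cut at about 34% in these data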;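 note: 0% = IFN-gamma with DMSO and 100% = IFN-gamma with 300 µM nifuroxazide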
STAT3 inh-2 – confirmation of STAT3 signaling inhibitors | actives 45% (n = 1,200) | AID 1265 | inhibition, % at 5.7 µM | U3A cells, IL-6 STAT3 luciferase reporter, luminescence; cell line lacks STAT1 | shares compounds with STAT3 inh-1;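 active = inhibition above the hit cutoff computed for the primary STAT3 screen, cut at about 44% in these data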;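 note: 0% = IL-6 plus DMSO and 100% = IL-6 plus nifuroxazide control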
NFkB inh 2 – counter-screen for STAT3 inhibitors: NF-kappaB inhibition; shares compounds with STAT3 inh-1; HEK293T NF-kB luciferase reporter, TNF-alpha induced; inhibition, % at 5.7 µM; actives 36% (n = 1,200); AID 1308;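 active = inhibition above the mean of solvent-only control wells plus 3 SD, cutoff set per campaign, cut at about 13% in these data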;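 note: 0% = TNF-alpha with DMSO and 100% = TNF-alpha with MG high control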
STAT1 inh 2 – STAT1 inhibition in STAT3 inhibitor counter-screen; shares compounds with STAT3 inh-1; NIH 3T3 STAT1-luciferase reporter, IFN-gamma induced, luminescence; inhibition, % at 5.7 µM; actives 27% (n = 1,200);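 active = inhibition above the mean plus 3 SD of solvent-only control wells, limit set per screening run, cut at about 16% in these data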;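 note: 0% = DMSO with IFN-gamma and 100% = nifuroxazide control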
An asterisk follows results filed as active; . = no result given. Hits are enriched below; roughly 5.1% of the tested compounds scored in any of these assays.

SMILES	APP 5'UTR act	STAT3 inh-1	NF-kB neuron act	STAT1 act	STAT3 activator	STAT1 inh	STAT3 inh-2	NFkB inh 2	STAT1 inh 2
COc1ccccc1/C=C/C(=O)OCc1nc2ccccc2c(=O)[nH]1	-14	-10	0.96	97	109	4	.	.	.
CCCCS(=O)(=O)/C=C\C1C2C=CC(C2)C1S(=O)(=O)CCCC (stereo not given)	-5	5	0.93	100	100	0	.	.	.
Cc1cc(/C=N/n2cnnc2)c(C)n1-c1ccc(OCc2ccc(Cl)cc2)cc1	42	77*	0.46	82	37	19	61*	18*	15
O=C(CSc1nnc(Cn2nnc3ccccc32)o1)N(Cc1ccc(Cl)cc1)c1ccccc1	.	53*	0.69	95	55	18	45*	13*	19*
COc1ccc(C(=O)Nc2nnc(-c3ccco3)s2)cc1	.	82*	4.8*	83	31	35*	55*	19*	-36
CC(C)COC(=O)c1ccc2c(c1O)C(=O)c1ccccc1C2=O	90	46*	2.1	128	65	-30	16	-27	-95
CCN(CC)C(=O)C1=C(C)Nc2ncnn2C1c1cccnc1 (stereo not given)	15	2	1.1	102	102	-4	.	.	.
Cc1nn(C)c(C)c1CN(Cc1nc(CCC(C)C)no1)C(C)C	-16	76*	1	69	37	32	78*	27*	20*
COc1ccc(NS(=O)(=O)c2ccc(NC(=S)NC(=O)/C=C/c3ccccc3)cc2)nn1	-7	2	1.2	95	101	5	.	.	.
NC(=O)c1cc2ccccc2o/c1=N\NC(=O)c1ccncc1	17	1	0.95	111	104	-10	.	.	.
O=C(N=Nc1c(O)[nH]c2ccccc12)c1ccc2c(c1)OCO2	106	62*	2.3	69	52	33	25	10	-15
Cc1ccc(OCCN2CCN(c3ncnc4sc(C)c(C)c34)CC2)cc1	.	79*	0.7	78	35	24	81*	26*	25*
COc1ccc(NS(=O)(=O)c2cccc(NC(=O)c3ccc(Cl)nc3)c2)cc1	-10	86*	0.6	72	25	30	84*	38*	24*
Cc1cccc(Oc2ccc(Cl)cc2N)c1	20	13	1.7	112	96	-13	.	.	.
CCOC(=O)N1CCC(NC(=O)C2CCN(c3nc(-c4ccc(OC)cc4)no3)CC2)CC1	-7	50*	0.96	93	63	8	38	12	12
COc1ccc(-c2nc3ccccc3s2)cc1O	225*	92*	1.4	91	25	10	53*	1	-16
Cc1cc(C(=O)CN2C(=O)NC(C)(c3ccccc3)C2=O)c(C)n1CC1CCCO1 (stereo not given)	7	3	0.64	94	97	6	.	.	.
O=[N+]([O-])c1ccc(C2Nc3cccc4cccc(c34)N2)cc1	17	-36	0.87	103	134*	-3	.	.	.
O=C(c1cccn2c(=O)c3ccccc3nc12)N1CCN(c2ccccn2)CC1	15	51*	1	105	59	-5	3	-6	0
CC(C)CC(=O)Nc1nc2ccc(S(C)(=O)=O)cc2s1	-5	12	0.98	119	92	-23	.	.	.
Cc1c(Br)c([N+](=O)[O-])nn1CC(=O)NCCc1ccc(Cl)cc1	6	2	.	102	104	-1	.	.	.
CCNc1nc(ON=C(C)C)nc(N(C)C)n1	13	1	1	104	97	-2	.	.	.
COc1ccccc1NC(=S)N1CCN(c2nc(-c3ccccc3)cs2)CC1	0	15	0.86	99	92	-1	.	.	.
CCCCC1CCC(c2nc(-c3ccccn3)no2)CC1 (stereo not given)	92	72*	2.4	102	45	-3	22	-39	-85
Cc1cc(C(=O)Nc2nc3c(s2)CCCC3)cs1	119	52*	6.4*	136*	60	-37	21	-41	-137
SMILES	APP 5'UTR act	STAT3 inh-1	NF-kB neuron act	STAT1 act	STAT3 activator	STAT1 inh	STAT3 inh-2	NFkB inh 2	STAT1 inh 2
COc1ccc(C(=O)c2ccccc2)c2c(O)ccc(C(=O)c3ccccc3)c12	-9	65*	1	90	46	9	62*	16*	-1
Cc1c(C(C)C)c(=O)n(-c2ccc(S(=O)(=O)NCc3ccccc3)cc2)n1C	-8	81*	0.82	74	32	28	80*	30*	21*
O=C(O)CCCN1C(=O)C(=O)/C(=C(/O)c2ccccc2)C1/C=C/c1ccccc1 (stereo not given)	8	0	1.1	94	101	5	.	.	.
COCCCNC(=O)Cn1cc(C(C)=O)c2ccccc21	-6	12	1.2	102	91	0	.	.	.
Cc1ccc(-n2ncc3c(SCc4cccnc4)ncnc32)c(C)c1	14	75*	1.4	80	40	21	68*	4	6
C=CCN1C(=O)CS/C1=N\N=C\c1cccc([N+](=O)[O-])c1	7	11	1.2	104	93	-7	.	.	.
CCCCCCCCCn1c2c(c(=N)c3c1CCC3)CCC2	-18	82*	2.1	74	33	28	85*	59*	30*
CC(/C=N\NC(=O)Cn1c(C)nc2ccccc21)=C\c1ccccc1	-8	70*	0.81	82	41	20	69*	15*	17*
Cc1nc(NC(C)c2ccccc2)c2oc3ccccc3c2n1 (stereo not given)	7	46*	0.65	78	63	24	29	-2	12
O=C(Nc1cccc([N+](=O)[O-])c1)c1ccncc1	15	-3	0.94	107	105	-8	.	.	.
C[C@H](NC(=O)c1nc[nH]c1C(=O)NC1CCN(C(=O)OC(C)(C)C)CC1)C(=O)OCc1ccccc1	-10	.	0.39	108	.	-7	.	.	.
COc1ccc(N(C(=O)CCl)C(C(=O)NCCc2ccccc2)c2cccs2)cc1Cl (stereo not given)	2	91*	0.13	83	23	19	104*	2	20*
c1ccc(C(Cc2nc(-c3ccncc3)no2)c2ccccc2)cc1	-1	65*	1.2	114	48	-15	52*	7	-11
COc1ccc2nc3c(cc2c1)c(NC(=O)c1cccs1)nn3CC(C)C	-43	59*	0.44	94	51	7	54*	-10	2
CCOc1ccc(OCCSc2nc3ccccc3[nH]2)cc1	3	17	1.1	90	88	10	.	.	.
Cn1c(N=Nc2ccccc2)nc2ccccc21	180*	51*	3.6*	131*	58	-34	-14	-13	-120
C=CCOc1c(CNc2cccc(C(=O)O)c2)cccc1OCC	11	10	1.6	112	101	-13	.	.	.
